Experimental data collected from several papers.
Read-out: cell growth or viability

`C=C(F)C(=O)N1CCN(c2nc(OC[C@@H]3CCCN3C)nc3c2CCN(c2cccc4cccc(Cl)c24)C3)C[C@@H]1CC#N` has an IC50 of greater than 10 µM (TOV21G; ATP luminescence).
For `CCNCCCn1c2c(c3cc(OC)c(OC)cc3c1=O)C(=O)c1cc3c(nc1-2)OCO3`, the IC50 was 0.19 µM (RPMI-8226; MTS; 72 h).
For `CCC[C@H]1NC(=O)[C@H](Cc2cc(Cl)ccc2-c2cnn(C)c2)N(C)C(=O)[C@H](CC(C)C)NC(=O)[C@@H](N(C)C(=O)[C@H](CCCCN2CCOCC2)NC(=O)[C@@H](c2cccnc2)C2CCCCC2)CCCCNC1=O`, the GI50 was 5.2 µM (NCI-H69; MTT; 5 days).
With `C=CC(=O)N1CCN(c2nc(=O)n(-c3c(C)ccnc3C(C)C)c3nc(-c4c(O)cccc4F)c(F)cc23)[C@@H](C)C1` the IC50 was greater than 10 µM (TOV21G; ATP luminescence).
`C=CC(=O)NC1CCN(c2ncc3ncnc(Nc4ccc(Oc5ccc6c(c5)ncn6C)c(C)c4)c3n2)CC1` gave an EC50 of 4.93 µM (CAL-120).
`C[C@H](NC(=O)[C@H](CC(=O)NCC(C)(C)C)NC(=O)C(=O)c1c[nH]c2ccccc12)C(=O)NCc1ccc(F)cc1F` has an IC50 of 11.5 µM (RPMI-8226; MTS; 72 h).
`COc1cccc2c1C(=O)c1c(O)c3c(c(O)c1C2=O)C[C@@](O)(C(=O)CO)C[C@@H]3O[C@H]1C[C@H](N)[C@H](O)[C@H](C)O1` has an IC50 of 0.5 µM (MDA-MB-157; MTT; 72 h).
For `CCCN1C(=O)[C@H](CC(C)C)NC(=O)[C@@H](N(C)C(=O)[C@H](CC2CCC2)NC(=O)[C@@H]2C[C@@H](F)CN2C(=O)[C@@](C)(O)C(F)(F)F)CCCCNC(=O)C2(CC2)NC(=O)[C@@H]1Cc1cc(Cl)ccc1Cl`, the GI50 was 0.006 µM (NCI-H69; MTT; 5 days).
With `COc1cc2c3c(n(CCCNCCO)c(=O)c2cc1OC)-c1nc2c(cc1C3=O)OCO2` the IC50 was 0.559 µM (RPMI-8226; MTS; 72 h).
